According to ChEMBL document CHEMBL4689842, “EUbOPEN Chemogenomics Library wave 1” (2021):

System: Fibroblast
Assay: Multiplex assay against human fibroblast
Assay type: toxicity, cell-based
In short: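 Cells stained live at seeding with Hoechst33342, BioTracker Green Microtubule Cytoskeleton Dye, MitoTracker Red and Annexin V Alexa Fluor 680 were imaged on a CQ1 microscope at 37°C and 5% CO2 after compound addition. Their classification by CellPathfinder machine-learning gating ran from Hoechst high-intensity objects versus normal cells, to healthy, pyknosed or fragmented nuclei among normal cells, to mitotic or apoptotic among pyknosed cells. Tubulin, mitochondrial-mass and membrane-permeability phenotypes are per cents of healthy-nucleus cells.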

[1] = 12 h, 1 µM, compound concentration 1 uM, replicate 1
[2] = 12 h, 1 µM, compound concentration 1 uM, replicate 2
[3] = 12 h, 10 µM, compound concentration 10 uM, replicate 1
[4] = 12 h, 10 µM, compound concentration 10 uM, replicate 2
[5] = 24 h, 1 µM, compound concentration 1 uM, replicate 1
[6] = 24 h, 1 µM, compound concentration 1 uM, replicate 2
[7] = 24 h, 10 µM, compound concentration 10 uM, replicate 1
[8] = 24 h, 10 µM, compound concentration 10 uM, replicate 2
[9] = 48 h, 1 µM, compound concentration 1 uM, replicate 1
[10] = 48 h, 1 µM, compound concentration 1 uM, replicate 2
[11] = 48 h, 10 µM, compound concentration 10 uM, replicate 1
[12] = 48 h, 10 µM, compound concentration 10 uM, replicate 2

Cc1cn(-c2cc(NC(=O)c3ccc4c(c3)CN(c3cncnc3)C[C@@H]4C)cc(C(F)(F)F)c2)cn1
Population Apoptotic (%) [1]: 81% | Population Fragmented Nuclei (%) [1]: 31% | Population Healthy Nuclei (%) [1]: 50% | Population Hoechst High Intensity Objects (%) [1]: 15% | Population Membrane Permeable-Phenotype (%) [1]: 7% | Population Mitochondria Different-Phenotype (%) [1]: 4% | Population Mitotic Cells (%) [1]: 18% | Population Normal (%) [1]: 84% | Population Pyknosed Nuclei (%) [1]: 17% | Population Tubulin-Different-Phenotype (%) [1]: 9% | Total Cell Count [1]: 147 | Population Apoptotic (%) [2]: 42% | Population Fragmented Nuclei (%) [2]: 58% | Population Healthy Nuclei (%) [2]: 31% | Population Hoechst High Intensity Objects (%) [2]: 30% | Population Membrane Permeable-Phenotype (%) [2]: 0% | Population Mitochondria Different-Phenotype (%) [2]: 9% | Population Mitotic Cells (%) [2]: 57% | Population Normal (%) [2]: 70% | Population Pyknosed Nuclei (%) [2]: 10% | Population Tubulin-Different-Phenotype (%) [2]: 22% | Total Cell Count [2]: 100 | Population Apoptotic (%) [3]: 71% | Population Fragmented Nuclei (%) [3]: 33% | Population Healthy Nuclei (%) [3]: 49% | Population Hoechst High Intensity Objects (%) [3]: 13% | Population Mitochondria Different-Phenotype (%) [3]: 5% | Population Mitotic Cells (%) [3]: 28% | Population Normal (%) [3]: 86% | Population Pyknosed Nuclei (%) [3]: 17% | Population Tubulin-Different-Phenotype (%) [3]: 23% | Total Cell Count [3]: 141 | Population Apoptotic (%) [4]: 75% | Population Fragmented Nuclei (%) [4]: 67% | Population Healthy Nuclei (%) [4]: 18% | Population Hoechst High Intensity Objects (%) [4]: 36% | Population Membrane Permeable-Phenotype (%) [4]: 10% | Population Mitochondria Different-Phenotype (%) [4]: 50% | Population Mitotic Cells (%) [4]: 25% | Population Normal (%) [4]: 63% | Population Pyknosed Nuclei (%) [4]: 14% | Population Tubulin-Different-Phenotype (%) [4]: 40% | Total Cell Count [4]: 87 | Population Apoptotic (%) [5]: 92% | Population Fragmented Nuclei (%) [5]: 35% | Population Healthy Nuclei (%) [5]: 45% | Population Hoechst High Intensity Objects (%) [5]: 19% | Population Membrane Permeable-Phenotype (%) [5]: 11% | Population Mitochondria Different-Phenotype (%) [5]: 1% | Population Mitotic Cells (%) [5]: 7% | Population Normal (%) [5]: 80% | Population Pyknosed Nuclei (%) [5]: 19% | Population Tubulin-Different-Phenotype (%) [5]: 7% | Total Cell Count [5]: 172 | Population Apoptotic (%) [6]: 42% | Population Fragmented Nuclei (%) [6]: 51% | Population Healthy Nuclei (%) [6]: 37% | Population Hoechst High Intensity Objects (%) [6]: 28% | Population Membrane Permeable-Phenotype (%) [6]: 13% | Population Mitochondria Different-Phenotype (%) [6]: 8% | Population Mitotic Cells (%) [6]: 57% | Population Normal (%) [6]: 71% | Population Pyknosed Nuclei (%) [6]: 11% | Population Tubulin-Different-Phenotype (%) [6]: 17% | Total Cell Count [6]: 87 | Population Apoptotic (%) [7]: 66% | Population Fragmented Nuclei (%) [7]: 36% | Population Healthy Nuclei (%) [7]: 48% | Population Hoechst High Intensity Objects (%) [7]: 16% | Population Membrane Permeable-Phenotype (%) [7]: 3% | Population Mitochondria Different-Phenotype (%) [7]: 10% | Population Mitotic Cells (%) [7]: 33% | Population Normal (%) [7]: 83% | Population Pyknosed Nuclei (%) [7]: 15% | Population Tubulin-Different-Phenotype (%) [7]: 26% | Total Cell Count [7]: 161 | Population Apoptotic (%) [8]: 57% | Population Fragmented Nuclei (%) [8]: 66% | Population Healthy Nuclei (%) [8]: 20% | Population Hoechst High Intensity Objects (%) [8]: 36% | Population Membrane Permeable-Phenotype (%) [8]: 9% | Population Mitochondria Different-Phenotype (%) [8]: 18% | Population Mitotic Cells (%) [8]: 42% | Population Normal (%) [8]: 63% | Population Pyknosed Nuclei (%) [8]: 12% | Population Tubulin-Different-Phenotype (%) [8]: 36% | Total Cell Count [8]: 85

Nc1nc2c(c(N3CCNCC3)n1)CCC1=C2[C@@H]2CCCC[C@@H]2O1
Population Apoptotic (%) [1]: 67% | Population Fragmented Nuclei (%) [1]: 37% | Population Healthy Nuclei (%) [1]: 42% | Population Hoechst High Intensity Objects (%) [1]: 15% | Population Membrane Permeable-Phenotype (%) [1]: 10% | Population Mitochondria Different-Phenotype (%) [1]: 1% | Population Mitotic Cells (%) [1]: 32% | Population Normal (%) [1]: 84% | Population Pyknosed Nuclei (%) [1]: 20% | Population Tubulin-Different-Phenotype (%) [1]: 20% | Total Cell Count [1]: 182 | Population Apoptotic (%) [2]: 0% | Population Fragmented Nuclei (%) [2]: 20% | Population Healthy Nuclei (%) [2]: 61% | Population Membrane Permeable-Phenotype (%) [2]: 8% | Population Mitochondria Different-Phenotype (%) [2]: 27% | Population Mitotic Cells (%) [2]: 100% | Population Pyknosed Nuclei (%) [2]: 18% | Population Tubulin-Different-Phenotype (%) [2]: 21% | Total Cell Count [2]: 71 | Population Apoptotic (%) [3]: 56% | Population Fragmented Nuclei (%) [3]: 22% | Population Healthy Nuclei (%) [3]: 34% | Population Hoechst High Intensity Objects (%) [3]: 42% | Population Membrane Permeable-Phenotype (%) [3]: 4% | Population Mitochondria Different-Phenotype (%) [3]: 13% | Population Mitotic Cells (%) [3]: 43% | Population Normal (%) [3]: 57% | Population Pyknosed Nuclei (%) [3]: 43% | Population Tubulin-Different-Phenotype (%) [3]: 52% | Total Cell Count [3]: 220 | Population Apoptotic (%) [4]: 27% | Population Fragmented Nuclei (%) [4]: 9% | Population Healthy Nuclei (%) [4]: 68% | Population Hoechst High Intensity Objects (%) [4]: 3% | Population Membrane Permeable-Phenotype (%) [4]: 25% | Population Mitochondria Different-Phenotype (%) [4]: 87% | Population Mitotic Cells (%) [4]: 72% | Population Normal (%) [4]: 96% | Population Pyknosed Nuclei (%) [4]: 21% | Population Tubulin-Different-Phenotype (%) [4]: 92% | Total Cell Count [4]: 106 | Population Apoptotic (%) [5]: 55% | Population Fragmented Nuclei (%) [5]: 30% | Population Healthy Nuclei (%) [5]: 50% | Population Hoechst High Intensity Objects (%) [5]: 24% | Population Membrane Permeable-Phenotype (%) [5]: 21% | Population Mitochondria Different-Phenotype (%) [5]: 2% | Population Mitotic Cells (%) [5]: 44% | Population Normal (%) [5]: 75% | Population Pyknosed Nuclei (%) [5]: 19% | Population Tubulin-Different-Phenotype (%) [5]: 47% | Total Cell Count [5]: 198 | Population Apoptotic (%) [6]: 20% | Population Fragmented Nuclei (%) [6]: 22% | Population Healthy Nuclei (%) [6]: 57% | Population Hoechst High Intensity Objects (%) [6]: 8% | Population Membrane Permeable-Phenotype (%) [6]: 6% | Population Mitochondria Different-Phenotype (%) [6]: 20% | Population Mitotic Cells (%) [6]: 80% | Population Normal (%) [6]: 91% | Population Pyknosed Nuclei (%) [6]: 20% | Population Tubulin-Different-Phenotype (%) [6]: 16% | Total Cell Count [6]: 82 | Population Apoptotic (%) [7]: 57% | Population Fragmented Nuclei (%) [7]: 20% | Population Healthy Nuclei (%) [7]: 36% | Population Hoechst High Intensity Objects (%) [7]: 45% | Population Membrane Permeable-Phenotype (%) [7]: 12% | Population Mitochondria Different-Phenotype (%) [7]: 16% | Population Mitotic Cells (%) [7]: 42% | Population Normal (%) [7]: 55% | Population Pyknosed Nuclei (%) [7]: 43% | Population Tubulin-Different-Phenotype (%) [7]: 43% | Total Cell Count [7]: 240 | Population Apoptotic (%) [8]: 33% | Population Fragmented Nuclei (%) [8]: 8% | Population Healthy Nuclei (%) [8]: 46% | Population Hoechst High Intensity Objects (%) [8]: 2% | Population Membrane Permeable-Phenotype (%) [8]: 22% | Population Mitochondria Different-Phenotype (%) [8]: 79% | Population Mitotic Cells (%) [8]: 66% | Population Normal (%) [8]: 97% | Population Pyknosed Nuclei (%) [8]: 45% | Population Tubulin-Different-Phenotype (%) [8]: 69% | Total Cell Count [8]: 109 | Population Apoptotic (%) [9]: 71% | Population Fragmented Nuclei (%) [9]: 44% | Population Healthy Nuclei (%) [9]: 45% | Population Hoechst High Intensity Objects (%) [9]: 34% | Population Membrane Permeable-Phenotype (%) [9]: 10% | Population Mitochondria Different-Phenotype (%) [9]: 1% | Population Mitotic Cells (%) [9]: 28% | Population Normal (%) [9]: 65% | Population Pyknosed Nuclei (%) [9]: 10% | Population Tubulin-Different-Phenotype (%) [9]: 22% | Total Cell Count [9]: 296 | Population Apoptotic (%) [10]: 41% | Population Fragmented Nuclei (%) [10]: 34% | Population Healthy Nuclei (%) [10]: 56% | Population Membrane Permeable-Phenotype (%) [10]: 13% | Population Mitochondria Different-Phenotype (%) [10]: 2% | Population Mitotic Cells (%) [10]: 58% | Population Pyknosed Nuclei (%) [10]: 9% | Population Tubulin-Different-Phenotype (%) [10]: 36% | Total Cell Count [10]: 204 | Population Apoptotic (%) [11]: 41% | Population Fragmented Nuclei (%) [11]: 20% | Population Healthy Nuclei (%) [11]: 50% | Population Hoechst High Intensity Objects (%) [11]: 49% | Population Membrane Permeable-Phenotype (%) [11]: 6% | Population Mitochondria Different-Phenotype (%) [11]: 11% | Population Mitotic Cells (%) [11]: 58% | Population Normal (%) [11]: 50% | Population Pyknosed Nuclei (%) [11]: 29% | Population Tubulin-Different-Phenotype (%) [11]: 58% | Total Cell Count [11]: 244 | Population Apoptotic (%) [12]: 38% | Population Fragmented Nuclei (%) [12]: 27% | Population Healthy Nuclei (%) [12]: 49% | Population Hoechst High Intensity Objects (%) [12]: 47% | Population Membrane Permeable-Phenotype (%) [12]: 9% | Population Mitochondria Different-Phenotype (%) [12]: 10% | Population Mitotic Cells (%) [12]: 61% | Population Normal (%) [12]: 52% | Population Pyknosed Nuclei (%) [12]: 23% | Population Tubulin-Different-Phenotype (%) [12]: 52% | Total Cell Count [12]: 215
